NR2E3 ag-1: NR2E3 (human) agonism; GST-NR2E3/biotin-RetCOR TR-FRET, 1536-well; inhibition of corepressor binding, % at 4.78 µM; 320,000 tested, 0.12% active; Q9Y5X4;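 active means percent inhibition above the cutoff of mean plus 3 SD of all tested compounds, set per screening campaign, cut at about 20% in these data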;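 further: 0% = DMSO wells and 100% = biotin wells as full block of FRET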
Target sequence (Q9Y5X4 whole entry, looked up): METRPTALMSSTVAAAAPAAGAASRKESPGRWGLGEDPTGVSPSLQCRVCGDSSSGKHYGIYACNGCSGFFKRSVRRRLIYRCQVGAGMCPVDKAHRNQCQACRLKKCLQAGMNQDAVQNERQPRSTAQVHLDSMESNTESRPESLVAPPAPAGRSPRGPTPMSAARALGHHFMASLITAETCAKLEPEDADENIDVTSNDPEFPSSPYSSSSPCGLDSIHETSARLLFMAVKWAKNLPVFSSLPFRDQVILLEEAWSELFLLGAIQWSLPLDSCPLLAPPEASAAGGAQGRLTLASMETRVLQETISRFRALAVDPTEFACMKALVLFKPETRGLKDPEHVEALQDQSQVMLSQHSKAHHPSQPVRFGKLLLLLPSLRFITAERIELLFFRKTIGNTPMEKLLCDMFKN
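Material: NR2E3–RetCOR corepressor complex / Incubation: Compound–protein incubation for 5 h at 4 °C / Dosing: compound at 4.8 µM, single dose / Detection: time-resolved FRET / Benchmarks: high control biotin, low control 0.6% DMSO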
Neddyl block: inhibitors of human cullin neddylation | TR-FRET cullin neddylation, biochemical | calls only at 25 µM | 360,000 tested, 0.58% active | AID 651699; in the data active means inhibition above about 36%
Rev-erbA mod: modulators of human Rev-erb alpha DNA binding; AID 1259318; P20393; activity, % at 10 µM; Rev-erbα–FITC-DNA binding, fluorescence polarization, 90 min; 370,000 tested, 0.79% active;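 active means activity above about 14%, limit read from the data; passing the limit was not always enough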;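 further: 0% = DMSO wells with 35 nM protein and 100% = DMSO wells with 750 nM protein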
NR2E3 ag-2: human photoreceptor-specific nuclear receptor agonism | Q9Y5X4 | CHO-S Gal4-NCOR/VP16-NR2E3 two-hybrid, luciferase | inhibition of corepressor binding, % at 3.98 µM | 360,000 tested, 0.35% active | AID 602229;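 active means inhibition above the mean of all tested compounds plus 3 SD, cut at about 70% in these data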;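 further: 0% = DMSO with NR2E3 transfected cells and 100% = cells lacking NR2E3 construct; higher means lower luciferase signal from less NR2E3 corepressor binding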
PG9 binder: binds the HIV-1 gp120 antibody PG9 | inhibition, % at 6.7 µM | 360,000 tested, 0.43% active | TR-FRET gp120-PG9 antibody binding; in the data active means inhibition above about 8.5%
NR2E3 ag conf: NR2E3 agonism confirmed in two-hybrid assay; shares compounds with NR2E3 ag-2; CHO-S mammalian two-hybrid NR2E3-NCOR, luciferase luminescence; inhibition, % at 3.98 µM; 2,300 tested, 51% active; AID 624378;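 active means average inhibition above a cutoff equal to the mean inhibition of all tested compounds plus one SD, cut at about 70% in these data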;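 further: 0% = DMSO in NR2E3 cells and 100% = DMSO in cells lacking NR2E3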
VP16 counter: GAL4-VP16 reporter inhibition in NR2E3 agonist counterscreen | 2,300 tested, 29% active | inhibition, % at 3.98 µM | CHO-S GAL4-VP16 luciferase reporter, luminescence | shares compounds with NR2E3 ag-2;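 active means mean inhibition above a cutoff equal to the average over all tested compounds plus one standard deviation, cut at about 70% in these data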;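 further: luciferase from a UAS reporter driven by GAL4-VP16 transactivation; 0% = DMSO with VP16-transfected cells and 100% = DMSO with cells lacking VP16; higher means less reporter light so more repression of VP16 activity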
Active calls of the source: *; i = inactive; . = not tested or not shown. In the library only some 2% were active in any assay of this set; here they are far more common.

SMILES	NR2E3 ag-1	Neddyl block	Rev-erbA mod	NR2E3 ag-2	PG9 binder	NR2E3 ag conf	VP16 counter
CCOC(=O)c1c(C)[nH]c(C(=O)C(C)OC(=O)c2cccc(OCc3c(C)noc3C)c2)c1C (centres undefined)	-2	i	6	76*	-4	83*	64
CS(=O)(=O)N1CCc2cc(S(=O)(=O)Nc3ccc4oc5c(c4c3)CCCC5)ccc21	0	i	8	62	-1	79*	68
c1ccc(-c2cc(CSc3nc4ccccc4[nH]3)on2)cc1	0	i	-3	63	0	83*	51
Brc1ccc(-c2nc3ccccc3s2)s1	3	i	2	-114	-1	.	.
O=C(NC(NNc1ccc([N+](=O)[O-])cc1)(C(F)(F)F)C(F)(F)F)c1ccc(Cl)cc1	4	i	-3	48	2	80*	85*
O=C(O[C@H]1CC[C@@]23CCCN2C(=O)CCC[C@H]3C1)N1CCOCC1	.	.	0	.	.	.	.
C(=Cc1cnc2ccccc2n1)c1ccc2c(c1)OCO2	.	.	-4	52	-18	37	-3
O=C(NCc1cccc2ccccc12)C1CCCN(c2nc3ccccc3o2)C1 (centres undefined)	.	.	-1	.	.	.	.
COc1ccc(-c2c(C#Cc3ccsc3)c3cc(-c4ccc5[nH]ccc5c4)ccc3n2C)cc1	0	i	4	7	-1	.	.
CC(=O)Nc1sc(C)c(C)c1C(=O)OCC(=O)N(CCC#N)c1cc(C)cc(C)c1	.	i	2	-11	2	.	.
COc1ccc(CNC(=O)c2c(C)oc3c2C(=O)c2ccccc2C3=O)cc1	-2	i	10	66	1	98*	50
COc1cccc(CNC(=O)[C@@H]2CCCN2C(=O)[C@H]2CCCCN2C(=O)c2cccc3ccccc23)c1	.	i	.	86*	.	81*	63
Cc1cc(C)cc(N(CC(=O)NC2CCC(C)CC2)S(=O)(=O)c2ccc([N+](=O)[O-])cc2)c1 (centres undefined)	.	.	2	.	.	.	.
Cc1cc(C(=O)COC(=O)c2ccc3c(c2)OCO3)c(C)n1Cc1cccs1	3	i	-5	90*	0	77*	75*
COc1ccccc1C(=O)NC(C)c1ccccc1 (centres undefined)	0	i	-3	-16	1	.	.
COC(=O)C1CN(Cc2cn(Cc3ccc(OC)cc3)nn2)CCS(=O)(=O)N1Cc1ccccc1 (centres undefined)	.	.	-5	.	.	.	.
O=C(OCC(=O)N1CCCCCC1)c1cc(S(=O)(=O)N2CCOCC2)ccc1F	.	i	1	-14	2	.	.
CNc1snc(C)c1C(=O)OCC(=O)Nc1ccc(C)cc1F	.	i	6	48	0	31	39
COc1ccc(CCNCC(O)COc2cccc(C)c2)cc1OC (centres undefined)	.	.	-3	.	.	.	.
CC1(c2ccc(OC(F)F)cc2)NC(=O)N(CC(=O)Nc2ccccc2)C1=O (centres undefined)	-1	i	4	-31	1	.	.
O=C(Nc1ccc(C(F)(F)F)cc1)OC1CCC12CCCCC2 (centres undefined)	.	.	3	.	.	.	.
CC(C)N1CC(O)=C(c2nc3ccccc3[nH]2)C1=N	-2	i	0	-31	1	.	.
COC(=O)N1C2CCCCC2=NN(c2ccccc2)N1C(=O)OC (centres undefined)	.	i	-4	71*	-1	6	18
COc1ccc(OC)c(/C=N/NC(=O)c2ccc(N(C)S(=O)(=O)c3ccccc3)cc2)c1	0	.	4	7	1	.	.
Cc1nn(C)c(C)c1CN(Cc1nc(CCC(C)C)no1)C(C)C	1	i	-2	86*	0	99*	87*
SMILES	NR2E3 ag-1	Neddyl block	Rev-erbA mod	NR2E3 ag-2	PG9 binder	NR2E3 ag conf	VP16 counter
CCN(CC)c1ccc(/C=C/c2ccc3ccc(OC)cc3[n+]2CC)cc1	-6	i	-2	64	-34	98*	77*
Cc1ccc(OCCNS(=O)(=O)c2ccc(N3CCCC3=O)cc2)cc1	2	i	1	61	-2	86*	72*
CCn1c(SCC(=O)NN=Cc2ccc(C(=O)O)cc2)nc2ccccc21	.	.	1	.	.	.	.
CC(OC(=O)CCCC(=O)Nc1ccccc1)C(=O)c1ccccc1 (centres undefined)	-2	i	-7	6	-3	.	.
COCCNC(=O)c1cc(-c2ccccc2)sc1N	.	i	-9	.	-2	.	.
CN(C)Cc1ccccc1CNC(=O)c1cccc(S(=O)(=O)Nc2ccc3c(c2)OCO3)c1	.	i	-2	-8	-2	.	.
O=C(CSc1cccc2cccnc12)N/N=C/c1ccc(O)cc1	3	i	-2	10	-3	.	.
O=C(O)c1ccc2c(c1)C(=O)N(c1cccc(C(=O)/C=C/c3ccccc3)c1)C2=O	0	i	0	-21	1	.	.
COC1C=CC=C(C)C(=O)NC2=CC(=O)C(N)=C(CC(C)CC(OC)C(O)C(C)C=C(C)C1OC(N)=O)C2=O (centres undefined)	.	i	-5	91*	-35	97*	64
O=NN(CC(=O)NNc1ccccc1)CC(=O)NNc1ccccc1	.	i	2	73*	-1	74*	-2
Cc1coc2cc3oc(=O)c(CCC(=O)NCCCn4ccnc4)c(C)c3cc12	-2	.	5	-15	-2	.	.
O=C(NCc1ccc(C(=O)NC2CCCC2)cc1)c1cccc(Br)c1	.	.	-5	.	.	.	.
Cc1cc(C(=O)COC(=O)c2cccnc2Cl)c(C)n1CC1CCCO1 (centres undefined)	9	i	-2	60	-2	47	10
C[C@H]1CN(C[C@H](Cc2ccccc2)C(=O)NCC(=O)O)CC[C@@]1(C)c1cccc(O)c1	.	.	-3	.	.	.	.
Cc1cc(-c2ccccc2)c2c3c(cn2n1)c(=O)n(C)c(=O)n3C	1	i	-9	-36	0	.	.
CCCS(=O)(=O)NC(=O)C1(C)CCN(C(=O)c2cccnc2Oc2ccccc2)C1 (centres undefined)	.	i	-7	-26	-1	.	.
COc1ccc(-n2c(COc3ccc(C)cc3)nnc2SCC(=O)Nc2ccc(S(=O)(=O)Nc3cc(C)nc(C)n3)cc2)cc1	.	.	0	.	.	.	.
NC(=S)NN=C1c2ccccc2-c2cc(Br)ccc21	.	i	10	85*	0	-5	-27
CCOc1ccc(-c2nc(CSCC(=O)NCC3CCCO3)c(C)o2)cc1 (centres undefined)	1	i	3	104*	0	92*	87*

From PubChem BioAssay
